Data on 48 sequences can be found in the EternaBench riboswitch data.

This data set has as its system MS2 coat protein. Kind of data set: apparent Kd, MS2 coat protein; higher = weaker binding; RNA-MaP array; FMN 200 µM where present. The procedure, abridged: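 The apparent Kd is reported as the median of filtered per-cluster binding-curve fits. To get these curves, designs transcribed by stalled E. coli RNA polymerase on Illumina sequencing-chip clusters were titrated with SNAP-549-labelled MS2 coat protein from 0.7 or 1.5 nM, doubling to 3 µM. Titrations were run without and then with constant ligand in 100 mM Tris-HCl pH 7.5, 80 mM KCl, 4 mM MgCl2, BSA, DTT, yeast tRNA and Tween-20, and green signal was normalised to red-channel RNA signal and control-cluster median Fmax.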

The mark [1] stands for this setting: designed as: ON switch for flavin mononucleotide, no ligand.
Setting [2] is: ligand present: flavin mononucleotide, designed as: ON switch for flavin mononucleotide.
Where [3] appears, read: designed as: OFF switch for flavin mononucleotide, no ligand.
Setting [4] is: ligand present: flavin mononucleotide, designed as: OFF switch for flavin mononucleotide.

For “GAGCUCAAGCAGAAGGCCGUAUGUCAAUCGACAUGAGGAUCACCCAUGUAUGAGCUCGGCGUCGCGGAGGAUAUGCAGGCUCUA”, the “apparent Kd” value was 18.6 nM under setting [1] and 6.63 nM under setting [2].
Regarding “AGCAUGUGAGGAUAUGCGGACUCCGGUAAAGCUGGAGUCCAGUAGAAGGCACAUGAGGAUCACCCAUGUGAUAA”, the “apparent Kd” value by setting is: under setting [3], 85.6 nM; under setting [4], 106 nM.
Regarding “ACUACGAUAGCGAUAUGAUCGAGAGAUCAUGUCGCUAUUUUUAGAAGGACAUGAGGAUCACCCAUGUAGGAUAUGGGACGUGGA”, the “apparent Kd” value is, setting by setting: under setting [1], 70.4 nM; under setting [2], 27.1 nM.
In the case of “CUGAUGUGAGGAUAUCGGGCUACAGCCAGGCUGCUAGCAUACGAGAAGGCACAUGAGGAUCACCCAUGUGAGAA”, the “apparent Kd” value reads like this: under setting [3], 48.3 nM; under setting [4], 49.1 nM.
Consider “UAUGAUUGAGGAUAUUGUACUGCUGACAUGAGGAUCACCCAUGUAUGCUAACUCGGCCGUCGAGAAGGCAAUUAUG”, for which the “apparent Kd” value runs as follows: under setting [3], 141 nM; under setting [4], 51 nM.
For “GUAGAGUAAGGAUAUUGUGAAUAGGAUAGAAUGGUUAGAAGCAAGAAGGUACAUGAGGAUCACCCAUGUAAUGU” the same measures were 22.5 nM and 23.6 nM.
With “CCCAUCGCAUGAGGAUAUGGUCAGCUUUGCUGACCAGAAGGCAUGUCAUAAGACAUGAGGAUCACCCAUGUAGUUAAGAUGGGA”, the “apparent Kd” value stood at 654 nM under setting [1] and 48.3 nM under setting [2].
The matching figures for “AAAACAUGAGGAUCACCCAUGUAAAGAUCGGUCGAUCAAGGUGAGGAUAUACAAUAAUUGAUGGAGUAGAAGGCACUGGGUUGA”: 227 nM and 127 nM.
Take “ACAUGAGGAUCACCCAUGUAUUACAUGGUUAAGUUUAUUAACAGAAGGCGAAAAUACCAAUUGAUCGAGGAUAUGUAAUCAAUU”: the “apparent Kd” value by setting is: under setting [3], 33.8 nM; under setting [4], 43.2 nM.
As for “UUCGCUAAGGUGUAGCGAGACACGCAAGAAGGGUGAUGCACAUGAGGAUCACCCAUGUAAGCCUUACAGGAUAUUGCUUGCCGA”, the “apparent Kd” value reads like this: under setting [1], 899 nM; under setting [2], 211 nM.
For the sequence “CAGUACUGAGGAUAUACAUGAGGAUCACCCAUGUGUUCCUUGUAGGAUAUGCGCAAAAGUAGAAGCCAGAAGGAGAUGUGCCUA”, the “apparent Kd” value under setting [3] came to 6.95 nM and the “apparent Kd” value under setting [4] amounted to 7.31 nM.
For “GCCAGGAUGUGAGGAUAUGCUGAGGAUACCUCAGCAGAAGGCACAUGAGGAUCACCCAUGUACACUUAUCAUAAAUACCCUGGC” the same measures were 13.5 nM and 18.1 nM.
The matching figures for “GUCAGCUCGUGAGGAUAUACAACACUGCUUCGGCAGUGUAUUAAGAUCACAUGAGGAUCACCCAUGUAGAAGGCACGAGCAGAU”: 13.4 nM and 258 nM.
Regarding “AUAAAACAUGAGGAUCACCCAUGUCAACAAAGUCGAGGAUAUGGGCAAUUAAAAUAAGAACCAGAAGGCGAAUAAU”, the “apparent Kd” value by setting is: under setting [1], 172 nM; under setting [2], 39.8 nM.
As to “UGAUCGAGAGAUCUUAGAUUCUGGUAGGAUAUACAUUAUGUAUGAUAUACAUGAGGAUCACCCAUGUAGAAGGACUAGAGUCUA”, the “apparent Kd” value under setting [3] came to 6.2 nM and the “apparent Kd” value under setting [4] was determined as 9.39 nM.
The matching figures for “AAGUAGAUCCGAGGAUAUACAAUCCGGAAACGGUACAUGAGGAUCACCCAUGUAGAAGGCGGAUCUACAGGUACUAAAGUACCA”: 6.5 nM and 8.32 nM.
Regarding “UUUACGAAAGUCGAACGAUGUAGCAGAAGGACAUGAGGAUCACCCAUGUCAGCUGUAACAGCCAUGUAGGAUAUGCUACAUUUU”, the “apparent Kd” value reads like this: under setting [3], 5.37 nM; under setting [4], 6.12 nM.
Take “CUUUACAUAGGAUAUAGUUGCUUUUACAUGAGGAUCACCCAUGUCUCUCCUCUCUCUCUUCUAGAAGGAUGUUUCU”: the “apparent Kd” value by setting is: under setting [3], 56.3 nM; under setting [4], 48.5 nM.
As to “GGAGGACAUGAGGAUCACCCAUGUGGAUGAUCGCUAGGAUAUGCGUGCGGGAGGAGUGGUGCAGAAGGAGUGGGAU”, the “apparent Kd” value under setting [1] worked out at 350 nM and the “apparent Kd” value under setting [2] worked out at 272 nM.
Regarding “CUCAUGUAAGGAUAUCAGUAGUAAAAAAAUAAAAUUACUACUGAGAAGGUACAUGAGGAUCACCCAUGUAUCUU”, the “apparent Kd” value is, setting by setting: under setting [3], 84.8 nM; under setting [4], 72.5 nM.
As for “AAUUAAUUGUAGAAGGUACUUAAUUAUGUUAUGUAAGGAUAUACGUAAUUAUUACGACAUGUAUGACAUGAGGAUCACCCAUGU”, the “apparent Kd” value by setting is: under setting [1], 7.72 nM; under setting [2], 7.82 nM.
On to “CUUUUGUGAGGAUAUCAGUAGUAAAUAAAUAAAAUUUCUACUGAGAAGGCACAUGAGGAUCACCCAUGUUCCUC”, for which the “apparent Kd” value amounted to 38.5 nM under setting [3] and 220 nM under setting [4].
With “AUACAUGAGGAUCACCCAUGUUACUGGGUCUAAAUAGAACGUAGAAGGAUGUAUUUACACAUAACAUAGGAUAUACUAUAUAGU”, the “apparent Kd” value was 153 nM under setting [3] and 72.8 nM under setting [4].
As for “GUUGGGUUUUUUUUUGGACGUUCAACAUGAGGAUCACCCAUGUAGGAUAUCGUUUGUUUUUUUUACGAGAAGGGCGUAUUUUUU”, the “apparent Kd” value reads like this: under setting [3], 9.65 nM; under setting [4], 8.01 nM.
For “CCGACAUGAGGAUAUCCAUCUGGAUCAGACUAGAUCCUGAUGGAGAAGGCACAUGAGGAUCACCCAUGUUACGG” the same measures were 373 nM and 89.1 nM.
For the sequence “AAUUAUUUUUGAGGAUAUGGUGGUGAAACACCACCAGAAGGCGGAAUAAACAUGAGGAUCACCCAUGUGAGCCUGAUGCUUAUG”, the “apparent Kd” value is, setting by setting: under setting [3], 21.3 nM; under setting [4], 40.5 nM.
As to “GUGGCUUAUGAGAAGGCGAUCAUGAAACAUGAUCGAGGAUAUCAUGUAAACAUGAGGAUCACCCAUGUAUGGGUAUUAUGCUAC”, the “apparent Kd” value by setting is: under setting [1], 291 nM; under setting [2], 53.9 nM.
As for “GGAGGAGGUGUAGGAUAUAUAGAGGAGGGAGGGAUAGAAGGACAUGAGGAUCACCCAUGUGAGGAGGAGGAGGGAGGGAGGAGG”, the “apparent Kd” value under setting [3] amounted to 13.4 nM and the “apparent Kd” value under setting [4] was 11.9 nM.
Regarding “UGUCGGAGCAGAGGAUAUACAUGAGGAUCACCCAUGUAAUAAAGUGAAGCCUGGAAACAGGCAAUGUAGAAGGCUGCUCCGACA”, the “apparent Kd” value stood at 29.9 nM under setting [3] and 249 nM under setting [4].
For “UUUUUGUGAGGAUAUCAGUAGUAAAAAAAUAAAAUUACUACUGAGAAGGCACAUGAGGAUCACCCAUGUUCUUU” the same measures were 18.7 nM and 58.5 nM.
The matching figures for “CGGGUCUGAGGAUAUCCAUCUUCAUACAUGAGGAUCACCCAUGUUUACCUUUGGGUUUUUGGAGAAGGCAGUUUUC”: 43.5 nM and 74.6 nM.
For the sequence “UUUUUAUUUGUAGGAUAUGGAGACAUGAGGAUCACCCAUGUAUGAUAAGCUAAAUUAUGAUGUGGCCAGAAGGAUAUUAUUUUU”, the “apparent Kd” value reads like this: under setting [1], 51.1 nM; under setting [2], 72.6 nM.
Turning to “UUAAAUCAUGUAGGAUAUGCAUGGCGAAGCUACGCAGAAGGACAUGAGGAUCACCCAUGUUAUAGCGACCAAGUUAGGUUGCAA”, the “apparent Kd” value amounted to 88.7 nM under setting [3] and 211 nM under setting [4].
For “GUGUACAGAGGAUAUACUUAUGGAGUCACGAAAGUGGCUUCACAUGAGGAUCACCCAUGUAGAAGGCUGUACAC” the same measures were 28.1 nM and 31.1 nM.
For the sequence “ACGACGAAAGUCGAACGAUGUAGCAGAAGGACAUGAGGAUCACCCAUGUCAGCUGUAAAAGCCAUGUAGGAUAUGCUACAUCGA”, the “apparent Kd” value runs as follows: under setting [3], 3.51 nM; under setting [4], 4.4 nM.
On to “UUCAUUAACAUGAGGAUCACCCAUGUUGGCCAGUCUCACACCAGAAGGCACGUUGAGCACAGCAGUGAGGAUAUGGGUGACAUA”, for which the “apparent Kd” value reads like this: under setting [1], 236 nM; under setting [2], 223 nM.
“UGUUGAUAGCAGAAGGACAUGAGGAUCACCCAUGUAUGGAUACAAAUAUAUGUAGGAUAUGCUAUUAACUAAGAGUGAGCGUUC”: the “apparent Kd” value was found to be 9.12 nM under setting [3] and 24.4 nM under setting [4].
For “UUUCAUUACCCGAAGGAUAUCGCUCUUCCGACAUGAGGAUCACCCAUGUACUAGCCCUCCCUGCUCGAGAAGGUCGCGCGUGAAC”, the “apparent Kd” value by setting is: under setting [1], 103 nM; under setting [2], 67.4 nM.
As to “UAAGGACAUGAGGAUCACCCAUGUGAGGAUAUGCUCUACGAACGUUUAUUUAUGAGAAGCAGAAGGCACAUUUU”, the “apparent Kd” value amounted to 99.8 nM under setting [3] and 156 nM under setting [4].
The matching figures for “CGGUCGAUGUAAGGAUAUCGACUGGAAUACAGUCGAGAAGGUACAUGAGGAUCACCCAUGUAAACCUAUAAUAAAUAACGACCG”: 11.7 nM and 14.4 nM.
“GUUUUGAUAGGAUAUACAUGAGGAUCACCCAUGUCCCACCGGUUACCUAUGACCAUAUGUAGAAGGAUCGUUUG”: the “apparent Kd” value came to 51.7 nM under setting [3] and 78.9 nM under setting [4].
The matching figures for “AAUUAUUUACAGAAGGAGUAAGAUUAUGUAUUACUAGGAUAUGUAAACAUGAGGAUCACCCAUGUGUUUGUAGGUUUUUUAUGU”: 13.4 nM and 7.79 nM.
For “CUCAGACAUGAGGAUCACCCAUGUCAGGAUAUCGUCUACCUGUGGAAACACAGGUAGACGAGAAGGGAUGUGUU” the same measures were 51.6 nM and 44.1 nM.
Take “CCUAUGUGAGGAUAUCACUGGUCUUCUCACUGGAUGACCAGUGAGAAGGCACAUGAGGAUCACCCAUGUCGGUG”: the “apparent Kd” value under setting [3] came to 436 nM and the “apparent Kd” value under setting [4] worked out at 349 nM.
Consider “CUAUGAGCGAUAGGAUAUACUGAGAUUGAAUGGGUAGAAGGAUCGAUCGUGUAGAAGACAUGAGGAUCACCCAUGUUACGGGCC”, for which the “apparent Kd” value by setting is: under setting [1], 73.9 nM; under setting [2], 93.5 nM.
In the case of “AUCAGCUCGUCAGGAUAUACGUCACUGCGUCAGCAGUGUAAUAAAAUAACAUGAGGAUCACCCAUGUAGAAGGGACGAGCUGAU”, the “apparent Kd” value is 6.36 nM under setting [3] and 6.75 nM under setting [4].
As for “UUUUAACAUGAGGAUCACCCAUGUGAGGAUAUCGAUAUUUUUAUUAAUAUUAAUAAAACGAGAAGGCACAUUUU”, the “apparent Kd” value under setting [4] came out at 90.2 nM.
Take “AGCGAGAUAGGCGAGGAUAUGCUUUUUUGCACAUGAGGAUCACCCAUGUCUUUGUUUUUUGUUUUGCAGAAGGCGCAUUCUCUUU”: the “apparent Kd” value by setting is: under setting [1], 18.9 nM; under setting [2], 41.2 nM.
